Experimental data taken from ChEMBL document CHEMBL3351828, “Design and optimization of highly-selective fungal CYP51 inhibitors” (Bioorg Med Chem Lett, 2014).
In brackets after ≈: the same amount, converted by molar mass.

Key:
Cytochrome P450 3A4 = Cytochrome P450 3A4 (Homo sapiens, UniProt P08684); experiment: Inhibition of CYP3A4 in human hepatocytes using testosterone as substrate by HPLC/MS/MS method; type: ADME, cell-based, Hepatocyte
Candida albicans [1] = experiment: Antifungal activity against Candida albicans by broth macrodilution method; type: functional
Procedure, shortened: (§1)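 MIC against standard ATCC isolates determined under CLSI guidelines, M27-A3 for yeasts. […] Units μg/mL.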

Candida albicans [2] = experiment: Antifungal activity against Candida albicans R303 infected in CD-1 mouse assessed as reduction of kidney fungal burden at 50 mg/kg, po administered 2 hrs post infection on day 1 measured on day 2 relative to vehicle-treated control; type: functional
Procedure, shortened: (§2)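 Female CD-1 mice (7 weeks, 18-25 g) made neutropenic with IP cyclophosphamide (150 mg/kg) on days 4 and 1 before tail-vein inoculation with C. albicans R303. Single oral dose given 2 h after infection on day 1. Kidneys harvested day 2 and homogenized in PBS. CFU/kidney counted on SDA plates from serial dilutions. Percent reduction taken versus vehicle-treated controls. Fluconazole used as positive control.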

Trichophyton rubrum = experiment: Antifungal activity against Trichophyton rubrum by broth macrodilution method; type: functional; procedure, shortened: as §1
[3] = Selectivity index, ratio of IC50 for human hepatocytes CYP3A4 to MIC for Trichophyton rubrum; parameters: species or system Hepatocyte
Procedure, shortened: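 CYP3A4 IC50 measured in pooled human hepatocyte microsomes with 150 μM testosterone as substrate, a concentration equal to the Km determined in the same lab. […] Selectivity index calculated as CYP3A4 IC50 (μM) divided by T. rubrum MIC (μg/mL).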

[4] = Metabolic stability in human liver microsomes after 2 hrs; type: ADME; settings: read-out: Stability
Candida albicans [5] = experiment: Antifungal activity against Candida albicans infected in mouse candidiasis model assessed as reduction of kidney fungal burden at 10 mg/kg, po; type: functional; parameters: scale not given: the % may be the effect or the level left
[6] = system: Trichophyton mentagrophytes; experiment: Antifungal activity against Trichophyton mentagrophytes infected in guinea pig dermatophytosis model assessed as mycological efficacy at 10 mg/kg, po administered for 9 days; type: functional
Cytochrome P450 2C19 = Cytochrome P450 2C19 (Homo sapiens, UniProt P33261); experiment: Inhibition of CYP2C19 (unknown origin); type: ADME
[7] = Selectivity for yeast CYP51 over human CYP51
[8] = molecular target: Lanosterol 14-alpha demethylase (Candida albicans (strain SC5314 / ATCC MYA-2876) (Yeast), UniProt P10613); experiment: Binding affinity to Candida albicans CYP51
Cytochrome P450 2C9 = Cytochrome P450 2C9 (Homo sapiens, UniProt P11712); experiment: Inhibition of CYP2C9 (unknown origin); type: ADME
[9] = Half life in po dosed human; type: ADME, organism-based; settings: in vivo
Candida albicans [10] = experiment: Antifungal activity against Candida albicans R303 infected in CD-1 mouse assessed as reduction of kidney fungal burden at 20 mg/kg, po administered 2 hrs post infection on day 1 measured on day 2 relative to vehicle-treated control; type: functional; procedure, shortened: as §2
Candida albicans [11] = experiment: Antifungal activity against Candida albicans R303 infected in CD-1 mouse assessed as reduction of kidney fungal burden at 10 mg/kg, po administered 2 hrs post infection on day 1 measured on day 2 relative to vehicle-treated control; type: functional
Procedure, shortened: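 Female CD-1 mice (7 weeks, 18-25 g) made neutropenic with IP cyclophosphamide 150 mg/kg at 4 and 1 days before tail-vein inoculation with C. albicans R303. Single oral dose 2 h post-infection on day 1. Kidneys harvested day 2, homogenized in PBS, serially diluted and plated on SDA for CFU/kidney. Read-out: percent reduction in kidney fungal burden versus vehicle-treated controls.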

Cytochrome P450 3A4, sequence (P08684 whole entry): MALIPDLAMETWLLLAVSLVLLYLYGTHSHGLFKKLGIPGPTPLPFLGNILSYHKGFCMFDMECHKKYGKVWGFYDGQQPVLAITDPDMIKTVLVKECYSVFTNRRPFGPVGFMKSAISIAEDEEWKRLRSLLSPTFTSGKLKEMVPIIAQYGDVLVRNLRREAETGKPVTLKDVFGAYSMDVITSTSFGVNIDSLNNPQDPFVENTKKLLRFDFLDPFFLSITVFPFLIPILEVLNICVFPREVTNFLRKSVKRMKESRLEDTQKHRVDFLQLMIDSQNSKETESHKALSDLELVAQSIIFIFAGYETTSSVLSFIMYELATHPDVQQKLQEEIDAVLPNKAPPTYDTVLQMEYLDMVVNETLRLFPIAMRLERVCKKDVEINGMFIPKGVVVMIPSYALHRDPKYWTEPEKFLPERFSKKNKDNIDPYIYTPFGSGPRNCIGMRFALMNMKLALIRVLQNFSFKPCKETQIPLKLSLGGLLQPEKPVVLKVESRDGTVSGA
Cytochrome P450 2C19, sequence (P33261 whole entry): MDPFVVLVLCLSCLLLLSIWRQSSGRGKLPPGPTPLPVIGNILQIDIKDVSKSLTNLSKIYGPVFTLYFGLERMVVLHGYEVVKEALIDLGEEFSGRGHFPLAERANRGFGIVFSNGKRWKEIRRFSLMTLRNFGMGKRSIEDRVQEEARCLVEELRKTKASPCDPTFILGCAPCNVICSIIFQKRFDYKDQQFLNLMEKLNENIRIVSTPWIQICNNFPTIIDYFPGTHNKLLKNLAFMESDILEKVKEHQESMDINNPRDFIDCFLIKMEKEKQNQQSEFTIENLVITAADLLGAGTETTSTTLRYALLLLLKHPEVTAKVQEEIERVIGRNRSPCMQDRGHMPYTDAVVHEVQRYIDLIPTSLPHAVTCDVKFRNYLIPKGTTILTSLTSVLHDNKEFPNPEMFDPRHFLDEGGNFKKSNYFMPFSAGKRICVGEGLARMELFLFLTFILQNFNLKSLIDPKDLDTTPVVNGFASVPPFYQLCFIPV
Lanosterol 14-alpha demethylase, sequence (P10613 whole entry): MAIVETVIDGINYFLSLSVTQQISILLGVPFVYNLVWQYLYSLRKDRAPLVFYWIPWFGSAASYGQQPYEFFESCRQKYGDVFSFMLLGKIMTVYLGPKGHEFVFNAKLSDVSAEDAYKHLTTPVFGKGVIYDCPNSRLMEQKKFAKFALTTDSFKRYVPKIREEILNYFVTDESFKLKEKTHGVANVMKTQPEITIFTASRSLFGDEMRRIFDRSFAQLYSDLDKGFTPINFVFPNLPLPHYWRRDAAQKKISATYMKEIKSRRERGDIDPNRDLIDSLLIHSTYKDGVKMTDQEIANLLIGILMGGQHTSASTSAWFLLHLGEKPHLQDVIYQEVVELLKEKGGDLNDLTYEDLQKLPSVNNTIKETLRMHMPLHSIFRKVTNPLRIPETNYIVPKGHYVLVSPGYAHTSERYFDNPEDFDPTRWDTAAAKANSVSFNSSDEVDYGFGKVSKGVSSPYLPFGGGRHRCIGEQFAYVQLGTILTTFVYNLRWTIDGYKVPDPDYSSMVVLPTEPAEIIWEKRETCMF
Cytochrome P450 2C9, sequence (P11712 whole entry): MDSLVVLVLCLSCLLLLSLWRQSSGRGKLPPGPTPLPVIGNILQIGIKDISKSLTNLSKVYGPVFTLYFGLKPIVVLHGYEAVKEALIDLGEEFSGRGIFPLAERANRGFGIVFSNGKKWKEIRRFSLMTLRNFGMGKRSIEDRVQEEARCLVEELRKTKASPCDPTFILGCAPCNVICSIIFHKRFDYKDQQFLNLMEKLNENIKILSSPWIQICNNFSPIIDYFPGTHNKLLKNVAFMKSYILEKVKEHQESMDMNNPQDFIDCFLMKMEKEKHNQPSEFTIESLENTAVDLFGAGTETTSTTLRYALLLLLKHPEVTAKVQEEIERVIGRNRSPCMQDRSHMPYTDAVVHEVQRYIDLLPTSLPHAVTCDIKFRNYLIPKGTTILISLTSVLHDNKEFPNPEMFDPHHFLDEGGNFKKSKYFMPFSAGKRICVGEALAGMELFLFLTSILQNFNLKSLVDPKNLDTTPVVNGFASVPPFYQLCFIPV

For `N#Cc1ccc(-c2ccc(C(F)(F)C(O)(Cn3cnnn3)c3ccc(F)cc3F)nc2)cc1` (stereo not given), the IC50 (Cytochrome P450 3A4) was 16 µM, the MIC50 (Candida albicans [1]) was at most 0.016 µg/mL and the Efficacy (Candida albicans [2]) was 100%.

`OC(Cn1cnnn1)(c1ccc(F)cc1F)C(F)(F)c1ccc(OCC(F)(F)F)cn1` (stereo not given) gave an IC50 (Cytochrome P450 3A4) of 72 µM, an MIC50 (Candida albicans [1]) of 0.06 µg/mL (≈ 0.133 µM) and an Efficacy (Candida albicans [2]) of 81%.

In the case of `C[C@@H](c1ncncc1F)[C@](O)(Cn1ccnc1)c1ccc(F)cc1F`, the IC50 (Cytochrome P450 3A4) is reported as 0.8 µM and the MIC50 (Candida albicans [1]) is reported as 0.5 µg/mL (≈ 1.44 µM).

In the case of `CCC(C)n1ncn(-c2ccc(N3CCN(c4ccc(OCC5COC(Cn6cncn6)(c6ccc(Cl)cc6Cl)O5)cc4)CC3)cc2)c1=O` (stereo not given) [ITRACONAZOLE], the MIC50 (Candida albicans [1]) is reported as 0.016 µg/mL (≈ 0.0227 µM) and the MIC50 (Trichophyton rubrum) is reported as 0.062 µg/mL (≈ 0.0879 µM).

`O[C@@](Cn1cnnn1)(c1ccc(F)cc1F)C(F)(F)c1ccc(-c2ccc(OC(F)(F)F)cc2)cn1` gave an IC50 (Cytochrome P450 3A4) of 79 µM, an MIC50 (Candida albicans [1]) of at most 0.001 µg/mL and an MIC50 (Trichophyton rubrum) of at most 0.001 µg/mL. For the same compound, the “Selectivity Index” value [3] was over 79000.

With `C[C@@H](c1ncncc1F)[C@](O)(Cn1ccnn1)c1ccc(F)cc1F` the IC50 (Cytochrome P450 3A4) was 8 µM and the MIC50 (Candida albicans [1]) was over 16 µg/mL.

In the case of `C[C@@H](c1ncncc1F)[C@](O)(Cn1cnnc1)c1ccc(F)cc1F`, the IC50 (Cytochrome P450 3A4) is reported as 51 µM and the MIC50 (Candida albicans [1]) is reported as over 16 µg/mL.

Compound `O[C@@](Cn1cnnn1)(c1ccc(F)cc1F)C(F)(F)c1ccc(-c2ccc(OCC(F)(F)F)cc2)cn1` [OTESECONAZOLE] has an IC50 (Cytochrome P450 3A4) of 65 µM, a remaining at 2 h [4] of over 99% and an Activity (Candida albicans [5]) of 99%. It also gave an Activity [6] of 86%, an IC50 (Cytochrome P450 2C19) of 72 µM and an MIC50 (Candida albicans [1]) of at most 0.001 µg/mL. For the same compound, the Selectivity ratio [7] was over 2200, the MIC50 (Trichophyton rubrum) was at most 0.001 µg/mL and the Kd [8] was at most 0.039 µM. For the same compound, the IC50 (Cytochrome P450 2C9) was 99 µM, the half-life [9] was over 24 h and the “Selectivity Index” value [3] was over 65000.

`OC(Cn1cnnn1)(c1ccc(F)cc1F)C(F)(F)c1ccccn1` (stereo not given) showed an IC50 (Cytochrome P450 3A4) of 136 µM, an MIC50 (Candida albicans [1]) of 0.25 µg/mL (≈ 0.708 µM) and an Efficacy (Candida albicans [2]) of 98%.

`OC(Cn1cnnn1)(c1ccc(F)cc1F)C(F)(F)c1ccc(-c2ccc(C(F)(F)F)cc2)cn1` (stereo not given) gave an IC50 (Cytochrome P450 3A4) of over 60 µM, an MIC50 (Candida albicans [1]) of at most 0.016 µg/mL and an Efficacy (Candida albicans [10]) of 94%.

Work on `O[C@@](Cn1cnnn1)(c1ccc(F)cc1F)C(F)(F)c1ccc(-c2ccc(C(F)(F)F)cc2)cn1` yielded an IC50 (Cytochrome P450 3A4) of 54 µM, an MIC50 (Candida albicans [1]) of at most 0.001 µg/mL and an MIC50 (Trichophyton rubrum) of 0.002 µg/mL (≈ 0.00402 µM). The “Selectivity Index” value [3] was 27000.

With `C[C@@H](c1ncncc1F)[C@](O)(Cn1cnnn1)c1ccc(F)cc1F` the IC50 (Cytochrome P450 3A4) was 32 µM and the MIC50 (Candida albicans [1]) was 1 µg/mL (≈ 2.85 µM).

In the case of `C[C@@H](c1ncncc1F)[C@](O)(Cn1cncn1)c1ccc(F)cc1F` [VORICONAZOLE], the MIC50 (Candida albicans [1]) is reported as 0.06 µg/mL (≈ 0.172 µM).

Work on `O[C@@](Cn1cnnn1)(c1ccc(F)cc1F)C(F)(F)c1ccc(-c2ccc(Cl)cc2)cn1` yielded an IC50 (Cytochrome P450 3A4) of 36 µM, an MIC50 (Candida albicans [1]) of at most 0.001 µg/mL and an MIC50 (Trichophyton rubrum) of 0.004 µg/mL (≈ 0.00862 µM). The “Selectivity Index” value [3] was 9000.

Work on `OC(Cn1cncn1)(Cn1cncn1)c1ccc(F)cc1F` [FLUCONAZOLE] yielded an Efficacy (Candida albicans [11]) of 99%.

`C[C@@H](c1ncncc1F)[C@](O)(Cn1ncnn1)c1ccc(F)cc1F` showed an IC50 (Cytochrome P450 3A4) of 46 µM and an MIC50 (Candida albicans [1]) of 8 µg/mL (≈ 22.8 µM).

Work on `O[C@@](Cn1cnnn1)(c1ccc(F)cc1F)C(F)(F)c1ccc(Cl)cn1` yielded an IC50 (Cytochrome P450 3A4) of 74 µM, an MIC50 (Candida albicans [1]) of 0.25 µg/mL (≈ 0.645 µM) and an Efficacy (Candida albicans [2]) of 100%.

Compound `OC(Cn1cnnn1)(c1ccc(F)cc1F)C(F)(F)c1ccc(-c2ccc(F)cc2)cn1` (stereo not given) has an MIC50 (Candida albicans [1]) of 0.016 µg/mL (≈ 0.0358 µM) and an Efficacy (Candida albicans [11]) of 99%.
